Measured values from the array DNA melting data of Ke et al. (doi:10.1101/2024.01.08.574731).

How the values were obtained:
[1] = melting temperature; fluorescence melt of hairpins on a sequencing array, two-state fit, raised by 9.35 °C to match UV melts; details: sodium 0.088 M
In short: (§1)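 Library hairpins on a sequenced MiSeq flow cell carried annealed Cy3 and quencher oligos, and their Cy3 fluorescence was imaged in 50 mM Na-HEPES pH 8.0 with 25 mM NaCl, in 2.5 °C steps up to 60 °C. Signals were normalised to Cy3 before quenching and to control constructs. Melting temperature and folding enthalpy were obtained from bootstrapped two-state fits, combined by inverse-variance weighting across four replicates, and the fitted temperatures were then raised by 9.35 °C to match UV melts.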

[2] = folding enthalpy; higher = less favourable; fluorescence melt of hairpins on a sequencing array, two-state fit; details: sodium 0.088 M
In short: as §1

| Sequence | Tm [1] [°C] | folding enthalpy [2] [kcal/mol] |
| --- | --- | --- |
| GCACCGCGAAAGCGAGGC ((..(((....)))..)) | 53.2 | -14.6 |
| GCTCCCCGAAAGGGCAGC (((.(((....))).))) | 48 | -21 |
| GATCTCCGCGAGATC ((((((...)))))) | 55.4 | -44.8 |
| GGGCAGGGAAACCTACCC (((.(((....))).))) | 45.5 | -29.2 |
| GATCCCACGTGGGATC ((((((....)))))) | 60.3 | -45.1 |
| GATGGAGGAAACTCTATC (((.(((....))).))) | 37.8 | -24.4 |
| GTGTATGGAAACGTACAC (((((.(....).))))) | 47.2 | -33.9 |
| GGCCCCGAAAGGGCGGCC ((((((....)))..))) | 64.7 | -16.9 |
| GTTGATGGAAACATCGAC ((.((((....)))).)) | 48.5 | -35.9 |
| GATCTGTAGACAGATC ((((((....)))))) | 50.8 | -35.5 |
| GCTTCGTCGAAAGACAGC (((..(((....)))))) | 34.5 | -11.5 |
| GCAATGCGAAAGCATCGC ((.((((....)))).)) | 58.1 | -21.4 |
| GCGACGATTCGC ((((....)))) | 44.6 | -15.9 |
| GATCTAGCCTAGATC ((((((...)))))) | 40.8 | -28.4 |
| GCTACGGGAAACCGTGGC ((.((((....)))).)) | 56.7 | -38.2 |
| GTGGACGAAAGTCTTCAC ((((((....)))..))) | 32.4 | -12.8 |
| GCAGTCGAAAGACAATGC ((((((....)))..))) | 44.4 | -20.1 |
| GTGCTTCGAAAGAACAC (((.(((....)))))) | 42.8 | -32.1 |
| GACCGAGAAATCGGTC ((((((....)))))) | 59.6 | -34.4 |
| GATACCGAAAGGTGGATC ((((((....)))..))) | 30.2 | -13 |
| GTTGCCGGAAACGACAAC ((((.((....)).)))) | 48.5 | -28 |
| GGATACGAAAGTATGTCC ((((((....)))..))) | 30.1 | -12.5 |
| GCGGGCTTCCGC ((((....)))) | 61 | -21.2 |
| GACTCCGAAAGGACGGTC ((((((....)))..))) | 35.3 | -17.9 |

| Sequence | Tm [1] [°C] | folding enthalpy [2] [kcal/mol] |
| --- | --- | --- |
| GCAGACGGAAACGCCTGC ((((.((....)).)))) | 56 | -51.1 |
| GCCTGGCGAAAGCCTAGC ((..(((....)))..)) | 41 | -12.8 |
| GCGTCGGGAAACCGGTGC ((..(((....)))..)) | 48.7 | -21.2 |
| GTGAATGCGAAAGCACAC (((..(((....)))))) | 40.7 | -14.7 |
| GGAGCAGGAAACTGTTCC (((.(((....))).))) | 48 | -29.5 |
| GTGTCCGAAAGGACGCAC ((((((....)))..))) | 57.8 | -10.4 |
| GCTAGGCGAAAGCAAAGC (((..((....))..))) | 44.3 | -19.2 |
| GCGCCGGGAAACCAGCGC ((((.((....)).)))) | 59.1 | -44.5 |
| GCAGACGAAAGTCATTGC ((((((....)))..))) | 37.1 | -16.5 |
| GCCGGCGAAAGCCTAGGC ((((((....)))..))) | 60.1 | -24.5 |
| GCTTGGGGAAACCTAGGC ((.(.((....)).).)) | 32.3 | -23.5 |
| GATCATGCATATGATC ((((((....)))))) | 55.4 | -55.8 |
| GCTTGCGAAAGCACAAGC ((((((....)))..))) | 45.3 | -16.1 |
| GGGTACGCGAAAGCGCCC (((..(((....)))))) | 47.2 | -16.3 |
| GTTCACGAAAGTGAAAC ((((((....))).))) | 46.1 | -16.3 |
| GATCAGTCTCCTGATC ((((((....)))))) | 49.4 | -39.1 |
| GGAGCACGAAAGTGTCC (((.(((....)))))) | 48.5 | -16.4 |
| GCGATAGGAAACTATTGC ((.((((....)))).)) | 45.6 | -38.8 |
| GTAGGCCCGAAAGGGTAC (((..(((....)))))) | 32.9 | -11.1 |
| GGTCGCGGAAACGCAACC (((.(((....))).))) | 51.6 | -33.1 |
| GTTAAGCGAAAGCTCAAC (((.(((....))).))) | 37.6 | -16.7 |
| GCGACCGAAAGGTAGCGC ((((((....)))..))) | 68.5 | -31.7 |
| GATCTCCGGCGAGATC ((((((....)))))) | 50.7 | -27.1 |
| GTAATCCCGAAAGGGTAC (((..(((....)))))) | 27.5 | -11.1 |

| Sequence | Tm [1] [°C] | folding enthalpy [2] [kcal/mol] |
| --- | --- | --- |
| GGACAACGAAAGTTTCC (((.(((....)))))) | 38.3 | -20.1 |
| GTTGGACCGAAAGGTAAC (((..(((....)))))) | 35.8 | -20 |
| GTTACAGCGAAAGCTAAC (((..(((....)))))) | 28.2 | -11.1 |
| AGGAAGAAATTCCT (((((....))))) | 28.9 | -11.9 |
| GTAACGTCGAAAGACTAC (((..(((....)))))) | 28.7 | -11.2 |
| GATCAACGCGTTGATC ((((((....)))))) | 59.5 | -54.2 |
| GGGAGACGAAAGTCCCC (((.(((....)))))) | 56.4 | -35.5 |
| GCCTGCGAAAGCACGGC ((((((....))).))) | 63.2 | -29.7 |
| GATCACCTTGGTGATC ((((((....)))))) | 67 | -37.2 |
| GATCGCACGAAAGTGATC (((..(((....)))))) | 36.4 | -16.3 |
| GTGCCCGAAAGGGACAC ((((((....))).))) | 58.7 | -25.5 |
| GGAATCGAAAGATCTCC ((((((....))).))) | 30.8 | -18.4 |
| GATCCTCTGTAGGATC ((((((....)))))) | 51.8 | -36.2 |
| GGTGGCGAAAGCCTACC ((((((....))).))) | 56.2 | -17.1 |
| GATGTAGGAAACTACACC (.(((((....))))).) | 31.8 | -17.8 |
| GGCTCAGGAAACTGGGTC (.(.(((....))).).) | 38 | -25.9 |
| ATGCGGAAACGCAT (((((....))))) | 57.7 | -17.1 |
| GATCCTCAAAGGATC ((((((...)))))) | 50.6 | -32.1 |
| GATCACTACCGTGATC ((((((....)))))) | 55.3 | -41.2 |
| GGTCCCGAAAGGGCCACC ((((((....)))..))) | 55 | -11.7 |
| GCGTTGAGACGC ((((....)))) | 56.6 | -29.7 |
| GTGCGTCGAAAGACACAC (((.(((....))).))) | 53.5 | -39 |
| GGTATAGAAATATACC ((((((....)))))) | 41.9 | -26.4 |
| GCCTTCGAAAGAAATGGC ((((((....)))..))) | 38.5 | -24.6 |

| Sequence | Tm [1] [°C] | folding enthalpy [2] [kcal/mol] |
| --- | --- | --- |
| GTGCGCGAAAGCGACAC ((((((....))).))) | 63.8 | -16.9 |
| GATCCAGGCATGGATC ((((((....)))))) | 57.8 | -45.8 |
| GAACCCGGAAACGGATTC (((.(((....))).))) | 41.5 | -21 |
| GATCTTGGAAACAAGACC (.(((((....))))).) | 35.2 | -17.4 |
| GCCTCGGGAAACCGAAGC ((.((((....)))).)) | 44.6 | -23.9 |
| GAGTGCACGAAAGTGCTC (((..(((....)))))) | 37.4 | -7.52 |
| GCTGCGCGAAAGCTCAGC ((((.((....)).)))) | 64.4 | -35.4 |
| GTGTAGGGAAACTTGCAC (((.(.(....).).))) | 29.4 | -17.7 |
| GCAGGCGAAAGCCCTGC ((((((....))).))) | 65.6 | -19.2 |
| GAGTAGGGAAACCCACTC ((((.((....)).)))) | 39.6 | -32 |
| GCGGCAATCCGC ((((....)))) | 52.3 | -21.9 |
| GGCGGTCCGAAAGGAGCC (((..(((....)))))) | 46.6 | -17.7 |
| GCACTCTCGAAAGAGTGC (((..(((....)))))) | 65 | -45.9 |
| GCAGCATCGAAAGATTGC (((..(((....)))))) | 33.9 | -16.9 |
| GCGGCCCCCGC ((((...)))) | 56.6 | -20.4 |
| GTCCCCGAAAGGGCGGAC ((((((....)))..))) | 42.8 | -15.4 |
| GTGGAGGGAAACCTCTAC ((.((((....)))).)) | 46.7 | -25.7 |
| GATCTGGATACAGATC ((((((....)))))) | 56.7 | -34 |
| GATCTTTGCGAAGATC ((((((....)))))) | 47.6 | -45.8 |
| GATCCTACGCAGGATC ((((((....)))))) | 51.1 | -35 |
| GATCGATTTTTCGATC ((((((....)))))) | 54.7 | -44.3 |
